These results are taken from publication PMC6072216 (MedChemComm, 2017).

Each structure is given as a SMILES string. A value given as a limit tells only on which side of the number the result lay.

The subject of data set [1] is MDA-MB-231 breast cancer cells. Briefly: MTS cell proliferation/viability assay, MDA-MB-231. Format: cell-based, Human. Particulars: for antiproliferative activity (in words): MDA-MB-231, 50 μM, 48 hours, MTS. Summed up: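 MDA-MB-231 cells cultured in DMEM with 10% FBS and 1% penicillin/streptomycin at 37 °C, 5% CO2; seeded at 7 × 10^3 per well. Serum removed after 24 h, then test compound at 1–50 μM in DMSO (max 0.1%) for 48 h, with a solvent-only control. MTS reagent 4 h at 37 °C, OD 550 nm. Blank-subtracted values normalised to DMSO (100%); triplicates; IC50 by nonlinear regression.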

Data set [2] deals with MCF-7 breast cancer cells. The data set is described as follows: MTS cell proliferation assay, MCF-7. Format: cell-based, human. To be noted: MCF-7, highest concentration tested 50 μM, 48 h. The method in brief:
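MCF-7 cells seeded at 7 × 10^3 per well; serum withdrawn after 24 h, then exposed 48 h to test compound at 10–50 μM in DMSO (max 0.1%), with a solvent-only control. MTS reagent added; absorbance read at 550 nm after 4 h at 37 °C. Blank-subtracted values normalised to DMSO control (100%); triplicates.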
For orientation: Tetrazolium assays rely on reduction of a dye to a coloured formazan, in cell work by metabolically active cells.

For the next data set, the system named is MDA-MB-231 cells. The data set is described as follows: Annexin V-FITC/PI apoptosis assay by flow cytometry. To be noted: 48 hours. It is filed as cell-based, Human. Summed up: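 MDA-MB-231 cells seeded at 1 × 10^5 per well in 6-well plates; 24 h after serum removal, exposed to test compound (20–40 μM) for 48 h against a 0.1% DMSO control. Trypsinised, washed in cold PBS, stained with Annexin V-FITC and PI (50 μg mL–1) in binding buffer for 20 min in the dark at 0 °C. Flow cytometry gated viable, early-apoptotic, late-apoptotic and necrotic fractions. 3 independent experiments; one-way ANOVA with Fisher's PLSD.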

A further data set relates to VERO cells. The data set is described as follows: Cytotoxicity against GFP-expressing VERO cells. Particulars: 50 μg mL^–1 (158 μM for 2c, 139 μM for 3), 4 days. It is filed as cell-based, African Green Monkey.
Data set [3] concerns leukaemia, colon, renal and melanoma cancer cell lines. Briefly: NCI anti-cancer screen, summary over cell line groups. It is filed as cell-based. Particulars: read-out: IC50 values.

As to `COC(=O)C[C@H]1C(=O)C=C2C3CC4CC(CC[C@@]4(C)N21)[C@]3(C)NC(C)=O` (stereo partly drawn) [Compound 10, Methyl(E)-[exo-11-acetylamino-9α,endo-11-dimethyl-2-oxo-1,2,4,5,5α,6,7,8,9,9α-decahydro-4,7-methanopyrrolo[1,2-a]-quinolin-1-ylidane]ethanoate], in data set [1], the “antiproliferative activity (in words)” value is given as “lack of activity”.

For the molecule `C[C@]1(NC(=O)CCl)C2CC[C@@]3(C)N=C(CCl)C1CC3C2` (stereo partly drawn) [Compound 2c, Exo-11-chloroacetamido-4,endo-11-dimethyl-2-chloromethyl-3-azatricyclo[5.3.1.0^4,9]undec-2-ene], the MDA-MB-231 cell viability in data set [1] (at 20 μM) is recorded as 90 % of control. Moreover, the “antiproliferative activity (in words)” value in data set [2] was “no antiproliferative activities”. For the same molecule, the entries for the “increase of population of cells in early apoptosis” value in the data set with MDA-MB-231 cells (20 μM) and with MDA-MB-231 cells (40 μM) were 21% and 31%, respectively. The “reduction of VERO cell viability” value in the data set with VERO cells was 84 % of control.

For the molecule `COC(=O)/C=C1\C(=O)C=C2C3CC4CC(CCC4(C)N21)C3(C)NC(C)=O` (stereo not shown) [Compound 3], the “reduction of VERO cell viability” value in the data set on VERO cells is on record as 77 % of control. In addition, the IC50 (in general, the concentration that inhibits the measured activity by half) in data set [3] was below 10 µM.

For the molecule `CC(=O)N[C@@]1(C)C2CC[C@@]3(C)N[C@@H](CCl)C1CC3C2` (stereo partly drawn) [Compound 9, Exo-11-acetamido-4,endo-11-dimethyl-2-chloromethyl-3-azatricyclo[5.3.1.0^4,9]undecane], the “antiproliferative activity (in words)” value in data set [1] was “lack of activity”.

As for `CC(=O)N[C@@]1(C)C2CC[C@@]3(C)N=C(CCl)C1CC3C2` (stereo partly drawn) [Compound 8, Exo-11-acetamido-4,endo-11-dimethyl-2-chloromethyl-3-azatricyclo[5.3.1.0^4,9]undec-2-ene], the “antiproliferative activity (in words)” value in data set [1] is on record as “lack of activity”.
